According to ChEMBL document CHEMBL1914457, “Syntheses of phenylpyrazolodiazepin-7-ones as conformationally rigid analogs of aminopyrazole amide scaffold and their antiproliferative effects on cancer cells” (Bioorg Med Chem, 2011):

Legend:
[1] = Growth inhibition of human A375P cells after 24 hrs by MTT assay; type: functional
Method in brief: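 A375P cells grown in DMEM with 10% FBS and 1% penicillin/streptomycin at 37 °C, 5% CO2. Cells lifted with 0.05% trypsin-0.02% EDTA, seeded at 5 × 10^3 cells/well and held 24 h before treatment. Compounds given as a threefold serial dilution over 12 points. Viability read by MTT reduction (CellTiter 96) as absorbance at 590 nm; IC50 fitted from the curve.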

U-937 = experiment: Growth inhibition of human U937 cells after 24 hrs by thiazolyl blue tetrazolium bromide staining-based MTT assay; type: functional; conditions: U-937, 24 h
Method in brief: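 U937 cells kept in RPMI 1640 with 10% FBS, 1% penicillin/streptomycin and 25 mM HEPES at 37 °C, 5% CO2. Seeded at 5 × 10^3 cells/well and incubated 24 h before treatment. Compounds given as a threefold serial dilution over 12 points. Viability read by MTT reduction with thiazolyl blue tetrazolium bromide as absorbance at 570 nm.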

[2] = target: Focal adhesion kinase 1 (Homo sapiens) (UniProt Q05397); experiment: Inhibition of FAK at 10 uM
[3] = target: Macrophage-stimulating protein receptor (Homo sapiens) (UniProt Q04912); experiment: Inhibition of RON at 10 uM
[4] = target: T1, Phosphatidylinositol 4,5-bisphosphate 3-kinase catalytic subunit alpha isoform (Homo sapiens, UniProt P42336); experiment: Inhibition of PI3Kalpha
[5] = target: T2, RAF proto-oncogene serine/threonine-protein kinase (Homo sapiens, UniProt P04049); experiment: Inhibition of human CRAF using [gamma-33P]ATP at 10 uM after 40 mins by scintillation counting
Method in brief: (§1)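 Human c-Raf (5–10 mU) was run in 25 mM Tris pH 7.5 with 0.02 mM EGTA, 10 mM Mg acetate and 0.66 mg/mL myelin basic protein as substrate. The reaction was started with Mg–[γ-33P]ATP (about 500 cpm/pmol; ATP concentration not stated) and run 40 min at room temperature. It was stopped with 3% phosphoric acid, spotted on P30 filtermat, washed in 75 mM phosphoric acid and methanol, and scintillation counted.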

[6] = target: Mitogen-activated protein kinase 10 (Homo sapiens) (UniProt P53779); experiment: Inhibition of JNK3 at 10 uM
[7] = target: Fibroblast growth factor receptor 2 (Homo sapiens) (UniProt P21802); experiment: Inhibition of FGFR2 at 10 uM
[8] = target: Tyrosine-protein kinase Lyn (Homo sapiens) (UniProt P07948); experiment: Inhibition of LYN at 10 uM
[9] = target: Hepatocyte growth factor receptor (Homo sapiens) (UniProt P08581); experiment: Inhibition of cMet at 10 uM
[10] = target: Aurora kinase A (Homo sapiens) (UniProt O14965); experiment: Inhibition of Aurora-A at 10 uM
[11] = target: Tyrosine-protein kinase JAK3 (Homo sapiens) (UniProt P52333); experiment: Inhibition of JAK3 at 10 uM
[12] = target: Proto-oncogene tyrosine-protein kinase ROS (Homo sapiens) (UniProt P08922); experiment: Inhibition of ROS at 10 uM
[13] = target: Glycogen synthase kinase-3 beta (Homo sapiens) (UniProt P49841); experiment: Inhibition of GSK3-beta at 10 uM
[14] = target: Epidermal growth factor receptor (Homo sapiens) (UniProt P00533); experiment: Inhibition EGFR at 10 uM
[15] = target: Proto-oncogene tyrosine-protein kinase Src (Homo sapiens) (UniProt P12931); experiment: Inhibition cSRC at 10 uM
[16] = target: Insulin-like growth factor 1 receptor (Homo sapiens) (UniProt P08069); experiment: Inhibition of IGF1R at 10 uM
[17] = target: Cyclin-dependent kinase 2/cyclin E1 (Homo sapiens) (UniProt P24864+P24941); experiment: Inhibition of CDK2/Cyclin E at 10 uM; type: protein-complex assay
[18] = target: RAC-alpha serine/threonine-protein kinase (Homo sapiens) (UniProt P31749); experiment: Inhibition of AKT1 at 10 uM
[19] = target: ALK tyrosine kinase receptor (Homo sapiens) (UniProt Q9UM73); experiment: Inhibition of Alk at 10 uM
[20] = target: BDNF/NT-3 growth factors receptor (Homo sapiens) (UniProt Q16620); experiment: Inhibition of TRKB at 10 uM
[21] = target: Mitogen-activated protein kinase 1 (Homo sapiens) (UniProt P28482); experiment: Inhibition of ERK2 at 10 uM
[22] = target: T1, Phosphatidylinositol 4,5-bisphosphate 3-kinase catalytic subunit alpha isoform; experiment: Inhibition of PI3Kalpha at 10 uM
[23] = target: Dual specificity mitogen-activated protein kinase kinase 1 (Homo sapiens) (UniProt Q02750); experiment: Inhibition of MEK1 at 10 uM
[24] = target: Mitogen-activated protein kinase 8 (Homo sapiens) (UniProt P45983); experiment: Inhibition of JNK1 at 10 uM
[25] = target: Serine/threonine-protein kinase B-raf (Homo sapiens, UniProt P15056, V600E); experiment: Inhibition of BRAF V600E mutant
[26] = target: T2, RAF proto-oncogene serine/threonine-protein kinase; experiment: Inhibition of human CRAF using [gamma-33P]ATP after 40 mins by scintillation counting; method in brief: as §1
[27] = target: Mast/stem cell growth factor receptor Kit (Homo sapiens) (UniProt P10721); experiment: Inhibition of cKIT at 10 uM
[28] = target: Fibroblast growth factor receptor 3 (Homo sapiens) (UniProt P22607); experiment: Inhibition of FGFR3 at 10 uM
[29] = target: Mitogen-activated protein kinase 14 (Homo sapiens) (UniProt Q16539); experiment: Inhibition of p38alpha at 10 uM
[30] = target: Cyclin-dependent kinase 1/cyclin B1 (Homo sapiens) (UniProt P06493+P14635); experiment: Inhibition of CDK1/Cyclin B at 10 uM; type: protein-complex assay
[31] = target: T3, Serine/threonine-protein kinase mTOR (Homo sapiens, UniProt P42345); experiment: Inhibition of MTOR at 10 uM
[32] = target: Serine/threonine-protein kinase PLK1 (Homo sapiens) (UniProt P53350); experiment: Inhibition of PLK1 at 10 uM
[33] = target: Vascular endothelial growth factor receptor 2 (Homo sapiens) (UniProt P35968); experiment: Inhibition of KDR at 10 uM
[34] = target: Tyrosine-protein kinase SYK (Homo sapiens) (UniProt P43405); experiment: Inhibition of SYK at 10 uM
[35] = tested on: Serine/threonine-protein kinase B-raf (Homo sapiens), P15056 [V600E]; experiment: Inhibition of BRAF V599E mutant at 10 uM
[36] = target: Tyrosine-protein kinase Lck (Homo sapiens) (UniProt P06239); experiment: Inhibition of LCK at 10 uM
[37] = target: Tyrosine-protein kinase ABL1 (Homo sapiens) (UniProt P00519); experiment: Inhibition of Abl1 at 10 uM
[38] = target: Macrophage colony-stimulating factor 1 receptor (Homo sapiens) (UniProt P07333); experiment: Inhibition of FMS at 10 uM
[39] = target: Receptor-type tyrosine-protein kinase FLT3 (Homo sapiens) (UniProt P36888); experiment: Inhibition of FLT3 at 10 uM
[40] = target: T3, Serine/threonine-protein kinase mTOR; experiment: Inhibition of MTOR

T2 sequence (P04049 whole entry): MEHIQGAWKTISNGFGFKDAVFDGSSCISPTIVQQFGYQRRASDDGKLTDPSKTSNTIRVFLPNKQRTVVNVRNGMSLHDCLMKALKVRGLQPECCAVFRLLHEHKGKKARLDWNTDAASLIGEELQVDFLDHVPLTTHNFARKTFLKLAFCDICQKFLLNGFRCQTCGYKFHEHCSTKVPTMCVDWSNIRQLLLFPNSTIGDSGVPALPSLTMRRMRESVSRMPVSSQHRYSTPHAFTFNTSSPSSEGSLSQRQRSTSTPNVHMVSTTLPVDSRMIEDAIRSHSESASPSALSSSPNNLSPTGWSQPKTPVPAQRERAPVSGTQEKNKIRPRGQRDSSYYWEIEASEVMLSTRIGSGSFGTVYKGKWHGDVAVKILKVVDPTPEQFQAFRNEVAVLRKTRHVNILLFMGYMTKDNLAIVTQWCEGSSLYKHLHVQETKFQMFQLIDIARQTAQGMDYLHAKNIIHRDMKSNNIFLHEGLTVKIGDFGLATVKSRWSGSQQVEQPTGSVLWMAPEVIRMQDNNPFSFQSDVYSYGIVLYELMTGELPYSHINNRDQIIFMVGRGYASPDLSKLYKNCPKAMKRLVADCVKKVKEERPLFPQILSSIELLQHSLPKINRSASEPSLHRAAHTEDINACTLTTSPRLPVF
Serine/threonine-protein kinase B-raf, sequence (P15056 2-766 V600E limits assumed): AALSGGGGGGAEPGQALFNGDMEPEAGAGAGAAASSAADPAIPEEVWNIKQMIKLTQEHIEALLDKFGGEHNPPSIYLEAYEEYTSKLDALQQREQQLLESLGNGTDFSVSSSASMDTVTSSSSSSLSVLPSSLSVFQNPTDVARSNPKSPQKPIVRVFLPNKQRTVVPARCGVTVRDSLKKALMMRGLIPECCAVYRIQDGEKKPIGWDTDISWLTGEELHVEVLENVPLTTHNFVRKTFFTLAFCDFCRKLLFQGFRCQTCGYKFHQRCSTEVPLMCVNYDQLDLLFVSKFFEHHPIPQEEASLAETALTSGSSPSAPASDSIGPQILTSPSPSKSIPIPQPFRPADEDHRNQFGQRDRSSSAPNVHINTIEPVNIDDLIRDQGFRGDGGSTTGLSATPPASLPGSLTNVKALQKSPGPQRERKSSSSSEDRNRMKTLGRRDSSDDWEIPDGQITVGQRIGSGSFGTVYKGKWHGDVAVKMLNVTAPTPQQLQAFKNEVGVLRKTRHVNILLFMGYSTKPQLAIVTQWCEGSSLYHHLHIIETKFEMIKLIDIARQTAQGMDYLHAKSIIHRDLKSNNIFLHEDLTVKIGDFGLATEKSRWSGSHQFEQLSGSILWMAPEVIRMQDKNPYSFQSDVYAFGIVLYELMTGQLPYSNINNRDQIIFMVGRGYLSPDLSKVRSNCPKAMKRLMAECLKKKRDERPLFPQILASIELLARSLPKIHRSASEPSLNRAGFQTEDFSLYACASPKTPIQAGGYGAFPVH
T1 sequence (P42336 whole entry, canonical isoform): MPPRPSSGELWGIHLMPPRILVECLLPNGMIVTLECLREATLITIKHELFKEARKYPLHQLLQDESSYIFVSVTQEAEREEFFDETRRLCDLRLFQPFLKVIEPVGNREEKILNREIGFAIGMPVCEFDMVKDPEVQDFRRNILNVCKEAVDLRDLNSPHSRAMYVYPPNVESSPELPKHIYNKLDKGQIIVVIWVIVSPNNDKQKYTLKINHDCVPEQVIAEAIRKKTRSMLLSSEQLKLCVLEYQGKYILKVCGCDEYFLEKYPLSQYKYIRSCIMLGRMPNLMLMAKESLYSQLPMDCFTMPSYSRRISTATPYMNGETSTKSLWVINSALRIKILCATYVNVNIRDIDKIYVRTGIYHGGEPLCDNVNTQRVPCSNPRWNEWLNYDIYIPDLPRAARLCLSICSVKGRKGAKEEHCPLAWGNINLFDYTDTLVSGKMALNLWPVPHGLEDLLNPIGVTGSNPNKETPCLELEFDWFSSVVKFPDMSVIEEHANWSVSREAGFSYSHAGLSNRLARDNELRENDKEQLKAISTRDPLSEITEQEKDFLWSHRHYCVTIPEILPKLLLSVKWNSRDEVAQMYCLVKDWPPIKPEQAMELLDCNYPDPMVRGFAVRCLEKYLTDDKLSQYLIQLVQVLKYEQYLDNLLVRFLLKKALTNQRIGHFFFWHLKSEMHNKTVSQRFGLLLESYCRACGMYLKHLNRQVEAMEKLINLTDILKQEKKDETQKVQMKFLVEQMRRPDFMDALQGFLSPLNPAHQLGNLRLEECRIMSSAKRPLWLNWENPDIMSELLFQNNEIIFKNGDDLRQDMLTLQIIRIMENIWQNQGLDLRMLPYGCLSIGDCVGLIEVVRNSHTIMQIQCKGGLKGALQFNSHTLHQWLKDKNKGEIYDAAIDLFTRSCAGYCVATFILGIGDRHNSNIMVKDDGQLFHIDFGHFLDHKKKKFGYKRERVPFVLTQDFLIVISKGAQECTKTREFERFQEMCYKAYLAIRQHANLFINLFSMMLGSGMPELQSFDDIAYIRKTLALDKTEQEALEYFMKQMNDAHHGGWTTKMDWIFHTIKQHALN
Proto-oncogene tyrosine-protein kinase ROS (Homo sapiens), sequence (P08922 whole entry): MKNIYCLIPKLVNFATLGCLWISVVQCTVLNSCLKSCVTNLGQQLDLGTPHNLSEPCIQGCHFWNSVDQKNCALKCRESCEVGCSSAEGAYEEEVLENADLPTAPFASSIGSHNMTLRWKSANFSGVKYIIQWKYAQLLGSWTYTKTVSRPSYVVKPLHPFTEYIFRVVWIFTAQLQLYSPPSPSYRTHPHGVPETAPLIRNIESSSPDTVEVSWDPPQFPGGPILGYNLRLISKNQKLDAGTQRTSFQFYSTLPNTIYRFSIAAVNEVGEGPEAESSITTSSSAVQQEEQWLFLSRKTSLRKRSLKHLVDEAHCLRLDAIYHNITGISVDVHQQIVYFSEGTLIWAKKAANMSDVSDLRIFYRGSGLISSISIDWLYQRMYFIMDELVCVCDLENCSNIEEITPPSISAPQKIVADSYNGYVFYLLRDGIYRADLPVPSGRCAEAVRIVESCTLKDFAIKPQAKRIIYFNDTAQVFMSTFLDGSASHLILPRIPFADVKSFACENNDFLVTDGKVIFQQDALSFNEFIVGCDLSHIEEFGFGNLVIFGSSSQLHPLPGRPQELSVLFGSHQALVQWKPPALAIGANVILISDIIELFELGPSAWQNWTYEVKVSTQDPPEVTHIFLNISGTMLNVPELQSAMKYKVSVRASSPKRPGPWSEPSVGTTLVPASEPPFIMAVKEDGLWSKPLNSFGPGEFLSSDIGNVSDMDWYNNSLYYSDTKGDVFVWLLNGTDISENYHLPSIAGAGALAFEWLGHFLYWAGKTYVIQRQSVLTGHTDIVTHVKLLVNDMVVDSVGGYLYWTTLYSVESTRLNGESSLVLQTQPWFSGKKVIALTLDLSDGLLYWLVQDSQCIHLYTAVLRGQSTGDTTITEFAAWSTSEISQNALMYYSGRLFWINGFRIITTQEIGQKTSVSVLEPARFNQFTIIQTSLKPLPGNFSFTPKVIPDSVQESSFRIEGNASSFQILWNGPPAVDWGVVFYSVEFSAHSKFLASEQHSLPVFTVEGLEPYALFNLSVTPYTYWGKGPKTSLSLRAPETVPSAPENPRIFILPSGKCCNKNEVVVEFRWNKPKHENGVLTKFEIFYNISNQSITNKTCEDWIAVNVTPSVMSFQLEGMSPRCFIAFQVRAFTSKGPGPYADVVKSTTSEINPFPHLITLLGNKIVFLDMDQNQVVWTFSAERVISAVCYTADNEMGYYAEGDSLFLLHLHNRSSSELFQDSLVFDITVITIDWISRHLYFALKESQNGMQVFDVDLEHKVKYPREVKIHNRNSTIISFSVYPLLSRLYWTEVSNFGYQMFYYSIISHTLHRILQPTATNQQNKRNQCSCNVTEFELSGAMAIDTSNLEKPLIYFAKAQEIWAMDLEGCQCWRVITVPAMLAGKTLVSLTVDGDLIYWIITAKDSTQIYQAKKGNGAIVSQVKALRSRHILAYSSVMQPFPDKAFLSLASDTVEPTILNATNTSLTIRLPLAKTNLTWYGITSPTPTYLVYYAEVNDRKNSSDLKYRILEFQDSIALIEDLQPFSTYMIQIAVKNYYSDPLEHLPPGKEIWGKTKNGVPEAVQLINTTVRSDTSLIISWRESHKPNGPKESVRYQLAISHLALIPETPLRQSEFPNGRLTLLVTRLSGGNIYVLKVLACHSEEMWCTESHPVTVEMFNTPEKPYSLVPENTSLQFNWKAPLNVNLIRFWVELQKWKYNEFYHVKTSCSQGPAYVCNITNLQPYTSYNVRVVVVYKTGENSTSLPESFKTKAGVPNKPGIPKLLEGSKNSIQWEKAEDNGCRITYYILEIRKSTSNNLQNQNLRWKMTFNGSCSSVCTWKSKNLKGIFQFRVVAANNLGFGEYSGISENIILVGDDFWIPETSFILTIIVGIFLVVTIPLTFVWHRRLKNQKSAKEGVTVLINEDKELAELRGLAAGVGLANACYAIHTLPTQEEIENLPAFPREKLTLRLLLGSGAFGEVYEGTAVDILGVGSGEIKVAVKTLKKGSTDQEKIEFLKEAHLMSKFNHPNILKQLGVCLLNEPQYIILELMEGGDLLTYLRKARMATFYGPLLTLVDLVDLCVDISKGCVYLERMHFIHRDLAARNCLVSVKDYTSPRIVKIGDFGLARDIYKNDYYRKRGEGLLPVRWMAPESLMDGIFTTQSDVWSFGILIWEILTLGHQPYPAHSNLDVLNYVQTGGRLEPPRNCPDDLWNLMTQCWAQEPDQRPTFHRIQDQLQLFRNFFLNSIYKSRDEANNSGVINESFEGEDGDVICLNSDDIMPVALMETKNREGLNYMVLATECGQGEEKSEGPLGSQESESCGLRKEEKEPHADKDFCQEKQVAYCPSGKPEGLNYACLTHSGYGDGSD

COc1ccc(Cn2ncc3c2NC(=O)CC(c2cccc(NC(=O)Nc4ccc(Cl)c(Cl)c4)c2)=N3)cc1
GI50 [1]: 3860 nM | GI50 (U-937): 14900 nM

O=C1CC(c2cccc(NC(=O)c3ccc(Cl)c(C(F)(F)F)c3)c2)=Nc2cnn(Cc3ccccc3)c2N1
inhibition [2]: 0% | inhibition [3]: 4.4% | IC50 [4]: 2150 nM | inhibition [5]: 92.9% | inhibition [6]: 0% | inhibition [7]: 0% | GI50 [1]: 430 nM | inhibition [8]: 4.6% | inhibition [9]: 1.3% | GI50 (U-937): 60 nM | inhibition [10]: 6.5% | inhibition [11]: 0% | inhibition [12]: 0% | inhibition [13]: 17.8% | inhibition [14]: 1.6% | inhibition [15]: 4.3% | inhibition [16]: 1.9% | inhibition [17]: 0.9% | inhibition [18]: 0% | inhibition [19]: 0% | inhibition [20]: 0.2% | inhibition [21]: 0% | inhibition [22]: 75.2% | inhibition [23]: 0% | inhibition [24]: 0% | IC50 ([25]; read-out: IC50): 655 nM | IC50 [26]: 961 nM | inhibition [27]: 3.6% | inhibition [28]: 0% | inhibition [29]: 0% | inhibition [30]: 7% | inhibition [31]: 0% | inhibition [32]: 0% | inhibition [33]: 0% | inhibition [34]: 0% | inhibition [35]: 85.6% | inhibition [36]: 5.6% | inhibition [37]: 0% | inhibition [38]: 0.5% | inhibition [39]: 19.3%

O=C1CC(c2ccc(NC(=O)c3ccc(Cl)c(C(F)(F)F)c3)cc2)=Nc2cnn(Cc3ccccc3)c2N1
GI50 [1]: 13100 nM | GI50 (U-937): 60 nM

O=C1CC(c2ccc(NC(=O)c3ccc(N4CCOCC4)c(C(F)(F)F)c3)cc2)=Nc2cnn(Cc3ccccc3)c2N1
GI50 [1]: 16400 nM | GI50 (U-937): 210 nM

O=C1CC(c2cccc(NC(=O)c3cc(N4CCOCC4)cc(C(F)(F)F)c3)c2)=Nc2cnn(Cc3ccccc3)c2N1
GI50 [1]: > 30000 nM | GI50 (U-937): > 30000 nM

COc1ccc(Cn2ncc3c2NC(=O)CC(c2cccc(NC(=O)Nc4ccc(C(F)(F)F)cc4)c2)=N3)cc1
GI50 [1]: 770 nM | GI50 (U-937): 110 nM

COc1ccc(Cn2ncc3c2NC(=O)CC(c2ccc(NC(=O)Nc4ccc(Cl)c(C(F)(F)F)c4)cc2)=N3)cc1
GI50 [1]: 3930 nM | GI50 (U-937): 7290 nM

COc1ccc(Cn2ncc3c2NC(=O)CC(c2cccc(NC(=O)Nc4ccc(Cl)cc4)c2)=N3)cc1
GI50 [1]: 640 nM | GI50 (U-937): 580 nM

COc1ccc(Cn2ncc3c2NC(=O)CC(c2cccc(NC(=O)Nc4cccc(Cl)c4)c2)=N3)cc1
GI50 [1]: 910 nM | GI50 (U-937): 630 nM

Cc1cn(-c2cc(C(=O)Nc3ccc(C4=Nc5cnn(Cc6ccccc6)c5NC(=O)C4)cc3)cc(C(F)(F)F)c2)cn1
GI50 [1]: > 30000 nM | GI50 (U-937): > 30000 nM

O=C1CC(c2ccc(NC(=O)Nc3ccc(Cl)c(C(F)(F)F)c3)cc2)=Nc2cnn(Cc3ccccc3)c2N1
GI50 [1]: 1190 nM | GI50 (U-937): 8680 nM

O=c1cc(N2CCOCC2)oc2c(-c3ccccc3)cccc12 [LY-294002]
IC50 [40]: 6800 nM

O=C1CC(c2cccc(NC(=O)Nc3ccc(Cl)cc3)c2)=Nc2cn[nH]c2N1
GI50 [1]: > 30000 nM | GI50 (U-937): > 30000 nM

COc1ccc(Cn2ncc3c2NC(=O)CC(c2cccc(NC(=O)Nc4cc(Cl)cc(Cl)c4)c2)=N3)cc1
GI50 [1]: 780 nM | GI50 (U-937): 6480 nM

COc1ccc(Cn2ncc3c2NC(=O)CC(c2cccc(NC(=O)Nc4cccc(C(F)(F)F)c4)c2)=N3)cc1
GI50 [1]: 250 nM | GI50 (U-937): 280 nM

COc1ccc(Cn2ncc3c2NC(=O)CC(c2cccc(NC(=O)Nc4cc(N5CCOCC5)cc(C(F)(F)F)c4)c2)=N3)cc1
GI50 [1]: 3320 nM | GI50 (U-937): > 30000 nM

Cc1cn(-c2cc(C(=O)Nc3cccc(C4=Nc5cnn(Cc6ccccc6)c5NC(=O)C4)c3)cc(C(F)(F)F)c2)cn1
GI50 [1]: > 30000 nM | GI50 (U-937): > 30000 nM

CNC(=O)c1cc(Oc2ccc(NC(=O)Nc3ccc(Cl)c(C(F)(F)F)c3)cc2)ccn1 [SORAFENIB]
GI50 [1]: 5580 nM | GI50 (U-937): 2850 nM

O=C1CC(c2ccc(NC(=O)Nc3ccc(Cl)c(C(F)(F)F)c3)cc2)=Nc2cn[nH]c2N1
GI50 [1]: > 30000 nM | GI50 (U-937): > 30000 nM

O=C1CC(c2cccc(NC(=O)Nc3ccc(Cl)c(C(F)(F)F)c3)c2)=Nc2cnn(Cc3ccccc3)c2N1
GI50 [1]: 4450 nM | GI50 (U-937): 7310 nM | IC50 [25]: Not Active | IC50 [26]: 668 nM

Cc1cn(-c2cc(NC(=O)Nc3ccc(C4=Nc5cnn(Cc6ccccc6)c5NC(=O)C4)cc3)cc(C(F)(F)F)c2)cn1
GI50 [1]: > 30000 nM | GI50 (U-937): > 30000 nM

O=C1CC(c2ccc(NC(=O)Nc3cccc(Cl)c3)cc2)=Nc2cnn(Cc3ccccc3)c2N1
GI50 [1]: 2070 nM | GI50 (U-937): 670 nM

O=C1CC(c2cccc(NC(=O)c3ccc(N4CCOCC4)c(C(F)(F)F)c3)c2)=Nc2cnn(Cc3ccccc3)c2N1
GI50 [1]: 2910 nM | GI50 (U-937): 1750 nM

O=C1CC(c2cccc(NC(=O)Nc3ccc(Cl)c(Cl)c3)c2)=Nc2cn[nH]c2N1
GI50 [1]: > 30000 nM | GI50 (U-937): > 30000 nM
